Measurements reported in ChEMBL document CHEMBL5247578, “Effective synthesis of benzimidazoles-imidazo[1,2-a]pyrazine conjugates: A comparative study of mono-and bis-benzimidazoles for antitumor activity” (Eur J Med Chem, 2019).

Experiments:
OVCAR-8 = experiment: Antiproliferative activity against human OVCAR-8 cells assessed as cell growth inhibition at 10 uM incubated for 48 hrs by sulforhodamine B assay relative to control; format: functional
Summary of the method: (§1)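 NCI-60 single-dose screen at 10^-5 M. Cells grown in RPMI 1640 with 5% FBS and 2 mM L-glutamine, plated at 5,000–40,000 cells/well, and preincubated 24 h. Drug (DMSO stock) added and incubated 48 h at 37 °C, 5% CO2. Adherent cells fixed with cold TCA, stained with 0.4% SRB in 1% acetic acid, dye solubilized in 10 mM trizma base, A515 read. Percent growth taken against time-zero and untreated control.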

SN12C = experiment: Antiproliferative activity against human SN12C cells assessed as cell growth inhibition at 10 uM incubated for 48 hrs by sulforhodamine B assay relative to control; format: functional; summary of the method: as §1
MDA-MB-468 = experiment: Antiproliferative activity against human MDA-MB-468 cells assessed as cell growth inhibition at 10 uM incubated for 48 hrs by sulforhodamine B assay relative to control; format: functional; summary of the method: as §1
CCRF-CEM = experiment: Antiproliferative activity against human CCRF-CEM cells assessed as cell growth inhibition at 10 uM incubated for 48 hrs by sulforhodamine B assay relative to control; format: functional
Summary of the method: (§2)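 Single-dose NCI-60 prescreen at 10^-5 M. Cells in RPMI 1640 with 5% FBS and 2 mM L-glutamine, seeded 5,000–40,000 cells/well with 24 h preincubation, then drug exposure for 48 h at 37 °C under 5% CO2. Growth read by SRB staining of TCA-fixed cells at 515 nm against time-zero and untreated controls. Negative growth values denote cell kill.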

ACHN = experiment: Antiproliferative activity against human ACHN cells assessed as cell growth inhibition at 10 uM incubated for 48 hrs by sulforhodamine B assay relative to control; format: functional; summary of the method: as §2
[1] = n-Octanol/phosphate buffer partition coefficient, logP of the compound at pH 7.4 incubated for 85 mins by shake-flask method; format: physicochemical
Summary of the method: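 Octanol–water partition by shake-flask: n-octanol with 0.15 M phosphate buffer pH 7.4 at 10:1 volumes. Buffer-phase absorbance read before mixing, then shaken 50 min and centrifuged at 2500 rpm for 35 min. Buffer absorbance read again; P = (Ai−Af)/Af × Vw/Vo.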

MOLT-4 = experiment: Antiproliferative activity against human MOLT-4 cells assessed as cell growth inhibition at 10 uM incubated for 48 hrs by sulforhodamine B assay relative to control; format: functional; summary of the method: as §1
SNB-19 = experiment: Antiproliferative activity against human SNB-19 cells assessed as cell growth inhibition at 10 uM incubated for 48 hrs by sulforhodamine B assay relative to control; format: functional; summary of the method: as §1
EKVX = experiment: Antiproliferative activity against human EKVX cells assessed as cell growth inhibition at 10 uM incubated for 48 hrs by sulforhodamine B assay relative to control; format: functional
Summary of the method: (§3)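 NCI-60 one-dose prescreen at 10^-5 M. Cells grown in RPMI 1640 with 5% FBS and 2 mM glutamine, preincubated 24 h, then exposed 48 h at 37 °C. Adherent lines TCA-fixed, SRB-stained, A515 read. Growth percent relative to time-zero and control; negative values mean cell kill.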

LOX IMVI = experiment: Antiproliferative activity against human LOX IMVI cells assessed as cell growth inhibition at 10 uM incubated for 48 hrs by sulforhodamine B assay relative to control; format: functional; summary of the method: as §1
HL-60 = experiment: Antiproliferative activity against human HL-60 cells assessed as cell growth inhibition at 10 uM incubated for 48 hrs by sulforhodamine B assay relative to control; format: functional; summary of the method: as §3
HCT-15 = experiment: Antiproliferative activity against human HCT-15 cells assessed as cell growth inhibition at 10 uM incubated for 48 hrs by sulforhodamine B assay relative to control; format: functional; summary of the method: as §3
U-251 = experiment: Antiproliferative activity against human U-251 cells assessed as cell growth inhibition at 10 uM incubated for 48 hrs by sulforhodamine B assay relative to control; format: functional; summary of the method: as §1
A498 = experiment: Antiproliferative activity against human A498 cells assessed as cell growth inhibition at 10 uM incubated for 48 hrs by sulforhodamine B assay relative to control; format: functional; summary of the method: as §2
SNB-75 = experiment: Antiproliferative activity against human SNB-75 cells assessed as cell growth inhibition at 10 uM incubated for 48 hrs by sulforhodamine B assay relative to control; format: functional; summary of the method: as §1
SK-MEL-2 = experiment: Antiproliferative activity against human SK-MEL-2 cells assessed as cell growth inhibition at 10 uM incubated for 48 hrs by sulforhodamine B assay relative to control; format: functional; summary of the method: as §1
RXF 393 = experiment: Antiproliferative activity against human RXF 393 cells assessed as cell growth inhibition at 10 uM incubated for 48 hrs by sulforhodamine B assay relative to control; format: functional; summary of the method: as §1
NCI-H522 = experiment: Antiproliferative activity against human NCI-H522 cells assessed as cell growth inhibition at 10 uM incubated for 48 hrs by sulforhodamine B assay relative to control; format: functional; summary of the method: as §1
UO-31 = experiment: Antiproliferative activity against human UO-31 cells assessed as cell growth inhibition at 10 uM incubated for 48 hrs by sulforhodamine B assay relative to control; format: functional; summary of the method: as §1
KM12 = experiment: Antiproliferative activity against human KM12 cells assessed as cell growth inhibition at 10 uM incubated for 48 hrs by sulforhodamine B assay relative to control; format: functional; summary of the method: as §1
NCI/ADR-RES = experiment: Antiproliferative activity against human NCI/ADR-RES cells assessed as cell growth inhibition at 10 uM incubated for 48 hrs by sulforhodamine B assay relative to control; format: functional; summary of the method: as §1
NCI-H226 = experiment: Antiproliferative activity against human NCI-H226 cells assessed as cell growth inhibition at 10 uM incubated for 48 hrs by sulforhodamine B assay relative to control; format: functional; summary of the method: as §1
HCT-116 = experiment: Antiproliferative activity against human HCT-116 cells assessed as cell growth inhibition at 10 uM incubated for 48 hrs by sulforhodamine B assay relative to control; format: functional; summary of the method: as §3
786-0 = experiment: Antiproliferative activity against human 786-0 cells assessed as cell growth inhibition at 10 uM incubated for 48 hrs by sulforhodamine B assay relative to control; format: functional; summary of the method: as §2
OVCAR-5 = experiment: Antiproliferative activity against human OVCAR-5 cells assessed as cell growth inhibition at 10 uM incubated for 48 hrs by sulforhodamine B assay relative to control; format: functional; summary of the method: as §1
MDA-MB-231 = experiment: Antiproliferative activity against human MDA-MB-231 cells assessed as cell growth inhibition at 10 uM incubated for 48 hrs by sulforhodamine B assay relative to control; format: functional; summary of the method: as §1
UACC-62 = experiment: Antiproliferative activity against human UACC-62 cells assessed as cell growth inhibition at 10 uM incubated for 48 hrs by sulforhodamine B assay relative to control; format: functional; summary of the method: as §1
HOP-92 = experiment: Antiproliferative activity against human HOP-92 cells assessed as cell growth inhibition at 10 uM incubated for 48 hrs by sulforhodamine B assay relative to control; format: functional; summary of the method: as §3
SR = experiment: Antiproliferative activity against human SR cells assessed as cell growth inhibition at 10 uM incubated for 48 hrs by sulforhodamine B assay relative to control; format: functional; summary of the method: as §1
Hs-578T = experiment: Antiproliferative activity against human Hs-578T cells assessed as cell growth inhibition at 10 uM incubated for 48 hrs by sulforhodamine B assay relative to control; format: functional; summary of the method: as §1

Structure (SMILES) | inhibition at 10 µM (OVCAR-8) [%] | inhibition at 10 µM (SN12C) [%] | inhibition at 10 µM (CCRF-CEM) [%] | inhibition at 10 µM (ACHN) [%] | inhibition at 10 µM (MOLT-4) [%] | inhibition at 10 µM (SNB-19) [%] | inhibition at 10 µM (EKVX) [%] | inhibition at 10 µM (LOX IMVI) [%] | inhibition at 10 µM (HCT-15) [%] | inhibition at 10 µM (U-251) [%] | inhibition at 10 µM (SNB-75) [%] | inhibition at 10 µM (SK-MEL-2) [%] | inhibition at 10 µM (NCI-H522) [%] | inhibition at 10 µM (UO-31) [%] | inhibition at 10 µM (KM12) [%] | inhibition at 10 µM (NCI/ADR-RES) [%] | inhibition at 10 µM (786-0) [%] | inhibition at 10 µM (OVCAR-5) [%] | inhibition at 10 µM (MDA-MB-231) [%] | inhibition at 10 µM (UACC-62) [%] | also measured
Cc1cccc(-c2cn3ccnc3c(-c3ccc4ncn(Cc5ccccc5)c4c3)n2)c1 | 11.5 | 4.72 | 21.1 | 12.4 | 36.9 | 2.58 | 22.3 | 14.8 | 35.2 | 19.4 | 21.7 | 6.34 | 28.4 | 41.7 | 22.1 | 12.1 | 21.4 | 6.64 | 28.4 | 2.46 | inhibition at 10 µM (MDA-MB-468): 16.6%; logD at 1.417 h [1]: 2.16; inhibition at 10 µM (HL-60): 18.2%; inhibition at 10 µM (A498): 22.1%; inhibition at 10 µM (RXF 393): 2.01%; inhibition at 10 µM (NCI-H226): 1.18%; inhibition at 10 µM (HCT-116): 36.7%; inhibition at 10 µM (HOP-92): 28.7%; inhibition at 10 µM (SR): 11%; inhibition at 10 µM (Hs-578T): 8.47%
c1cn2cc(-c3ccc4c(c3)ncn4C3CCCCC3)nc(-c3ccc4ncn(C5CCCCC5)c4c3)c2n1 | 42.6 | 20.5 | 46.1 | 5.48 | 56.9 | 10.6 | 60.2 | 25.9 | 35.6 | 38.7 | 24.8 | 13.7 | 28.5 | 25.6 | 30.6 | 27 | 25.8 | 1.44 | 28.9 | 29.3 | inhibition at 10 µM (MDA-MB-468): 14.9%; logD at 1.417 h [1]: 1.9; inhibition at 10 µM (HL-60): 30%; inhibition at 10 µM (A498): 16.3%; inhibition at 10 µM (RXF 393): 37.4%; inhibition at 10 µM (NCI-H226): 18.8%; inhibition at 10 µM (HCT-116): 29.1%; inhibition at 10 µM (SR): 50%; inhibition at 10 µM (Hs-578T): 23.6%
Brc1cn2ccnc2c(-c2ccc3ncn(C4CCCCC4)c3c2)n1 | 4.92 | 6.47 | 7.68 | 11.5 | 26.3 | 8.09 | 12 | 15.2 | 13.1 | 1.5 | 21.2 | 10.2 | 16.2 | 37.6 | 67.7 | 8.82 | 10 | 6.64 | 24.2 | 19.8 | inhibition at 10 µM (MDA-MB-468): 44.4%; inhibition at 10 µM (HL-60): 18%; inhibition at 10 µM (RXF 393): 5.58%; inhibition at 10 µM (NCI-H226): 22.5%; inhibition at 10 µM (HOP-92): 30.7%; inhibition at 10 µM (SR): 26.8%; inhibition at 10 µM (Hs-578T): 16.1%
c1ccc(Cn2cnc3ccc(-c4nc(-c5cccc6ccccc56)cn5ccnc45)cc32)cc1 | 6.22 | 5.62 | 6.22 | 12.3 | 22.3 | 5.12 | 24.6 | 16.5 | 8.2 | 5.53 | 16.2 | 16.9 | 29.3 | 31.3 | 11 | 5.83 | 12.4 | 1.83 | 28.7 | 12.9 | logD at 1.417 h [1]: 2; inhibition at 10 µM (A498): 6.74%; inhibition at 10 µM (HCT-116): 32.9%; inhibition at 10 µM (HOP-92): 42.5%; inhibition at 10 µM (SR): 12.4%; inhibition at 10 µM (Hs-578T): 5.98%
